According to ChEMBL document CHEMBL1140035, “4"-Benzoylureido-TSAO derivatives as potent and selective non-nucleoside HCMV inhibitors. Structure-activity relationship and mechanism of antiviral action” (J Med Chem, 2008):
≈ marks a conversion by molar mass, not a printed value.

Columns and labels:
Human betaherpesvirus 5 [1] = assay: Antiviral activity against ganciclovir-resistant HCMV with DNA polymerase mutant in HEL cells assessed as reduction of virus-induced cytopathogenicity; assay type: functional, organism-based; details: Human betaherpesvirus 5, HEL
Summary of the method: (§1)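 Resistant mutants raised in vitro by serial passage of HCMV AD-169 under rising drug concentrations. Confluent HEL fibroblasts infected at 100 PFU/well for 2 h, then the inoculum was removed. Cells were kept with serial compound concentrations in duplicate for 7 days at 37 °C. After ethanol fixation, cytopathicity was scored microscopically. EC50 is the concentration halving virus-induced cytopathicity.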

Human betaherpesvirus 5 [2] = assay: Antiviral activity against (S)-3-hydroxy-2-phosphonomethoxypropyl cytosine-resistant HCMV with DNA polymerase mutant in HEL cells assessed as reduction of virus-induced cytopathogenicity; assay type: functional, organism-based; details: Human betaherpesvirus 5, HEL; summary of the method: as §1
Human betaherpesvirus 5 [3] = assay: Antiviral activity against (S)-3-hydroxy-2-phosphonomethoxypropyl adenine-resistant HCMV with DNA polymerase mutant in HEL cells assessed as reduction of virus-induced cytopathogenicity; assay type: functional, organism-based; details: Human betaherpesvirus 5, HEL; summary of the method: as §1
Human betaherpesvirus 5 [4] = assay: Antiviral activity against foscarnet-resistant HCMV with DNA polymerase mutant in HEL cells assessed as reduction of virus-induced cytopathogenicity; assay type: functional, organism-based; details: Human betaherpesvirus 5, HEL; summary of the method: as §1
Human betaherpesvirus 5 [5] = assay: Antiviral activity against acyclovir-resistant HCMV with DNA polymerase mutant in HEL cells assessed as reduction of virus-induced cytopathogenicity; assay type: functional, organism-based; details: Human betaherpesvirus 5, HEL; summary of the method: as §1
Human betaherpesvirus 5 [6] = assay: Antiviral activity against HCMV 6 with […] mutation in HEL cells assessed as reduction of virus-induced cytopathogenicity; assay type: functional, organism-based; details: Human betaherpesvirus 5, HEL
Summary of the method: (§2)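 Drug-resistant HCMV clinical isolates from immunocompromised patients, carrying UL97 and/or DNA polymerase mutations. Confluent HEL fibroblasts infected at 100 PFU/well for 2 h, then residual virus was removed. Medium with serial compound concentrations added in duplicate for 7 days at 37 °C. After ethanol fixation, cytopathicity was scored microscopically. EC50 is the concentration reducing cytopathicity by 50%.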

Human betaherpesvirus 5 [7] = assay: Antiviral activity against HCMV 521 with […] and DNA polymerase mutation in HEL cells assessed as reduction of virus-induced cytopathogenicity; assay type: functional, organism-based; details: Human betaherpesvirus 5, HEL; summary of the method: as §2
Human betaherpesvirus 5 [8] = assay: Antiviral activity against HCMV 530 with […] and DNA polymerase mutation in HEL cells assessed as reduction of virus-induced cytopathogenicity; assay type: functional, organism-based; details: Human betaherpesvirus 5, HEL; summary of the method: as §2
Human betaherpesvirus 5 [9] = assay: Antiviral activity against HCMV Davis in HEL cells assessed as reduction of virus-induced cytopathogenicity after 7 days; assay type: functional, organism-based; details: Human betaherpesvirus 5, Davis, 168 h
Summary of the method: (§3)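 Confluent HEL fibroblasts were infected with strain AD-169 or Davis at 100 PFU/well. After 2 h, residual virus was removed and medium with serial compound concentrations was added, in duplicate. Plates were held 7 days at 37 °C, fixed with ethanol, and scored microscopically for virus-induced cytopathicity. EC50 is the concentration reducing cytopathicity by 50%.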

Human betaherpesvirus 5 [10] = assay: Antiviral activity against HCMV AD169 in HEL cells assessed as reduction of virus-induced cytopathogenicity after 7 days; assay type: functional, organism-based; details: Human betaherpesvirus 5, AD169, HEL, 168 h; summary of the method: as §3
[11] = Cytotoxicity against HEL cells assessed as alteration in cell morphology after 3 days; assay type: cell-based; details: human
Summary of the method: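 Minimum cytotoxic concentration: the lowest compound concentration causing a microscopically detectable alteration of HEL cell morphology.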

[12] = Cytotoxicity against HEL cells assessed as reduction in cell growth after 3 days; assay type: cell-based; details: human
Summary of the method: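 HEL cells were seeded at 5 × 10³ cells/well and allowed to proliferate for 24 h. Compound-containing medium was then added at several concentrations for 3 days at 37 °C. Cells were counted with a Coulter counter. CC50, the concentration reducing cell growth by 50% versus untreated controls, was read from plots of cell number (% of control) against concentration.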

Row | SMILES | EC50 (Human betaherpesvirus 5 [1]) [µg/mL] | EC50 (Human betaherpesvirus 5 [2]) [µg/mL] | EC50 (Human betaherpesvirus 5 [3]) [µg/mL] | EC50 (Human betaherpesvirus 5 [4]) [µg/mL] | EC50 (Human betaherpesvirus 5 [5]) [µg/mL] | EC50 (Human betaherpesvirus 5 [6]) [µg/mL] | EC50 (Human betaherpesvirus 5 [7]) [µg/mL] | EC50 (Human betaherpesvirus 5 [8]) [µg/mL] | EC50 (Human betaherpesvirus 5 [9]) [µM] | EC50 (Human betaherpesvirus 5 [10]) [µM] | MCC at 72 h [11] [µM] | CC50 at 72 h [12] [µM]
1 | Nc1nc2c(ncn2COCCO)c(=O)[nH]1 [ACYCLOVIR] | 4.8 (≈ 21.3 µM) | 12 (≈ 53.3 µM) | 7.9 (≈ 35.1 µM) | 173 (≈ 768 µM) | 130 (≈ 577 µM) | 91 (≈ 404 µM) | 7.7 (≈ 34.2 µM) | 22 (≈ 97.7 µM) |  |  |  | 
2 | Nc1ncnc2c1ncn2CCOCP(=O)(O)O [ADEFOVIR] | 5.8 (≈ 21.2 µM) | 18 (≈ 65.9 µM) | 9.1 (≈ 33.3 µM) | 128 (≈ 469 µM) | 137 (≈ 501 µM) | 90 (≈ 329 µM) | 20 (≈ 73.2 µM) | 42 (≈ 154 µM) |  |  |  | 
3 | Cc1cn([C@@H]2O[C@H](CO)[C@@]3(OS(=O)(=O)C=C3NC(=O)NC(=O)c3ccccc3)[C@H]2O[Si](C)(C)C(C)(C)C)c(=O)n(C)c1=O |  |  |  |  |  |  |  |  | > 4 | > 4 | 20 | 16
4 | Cc1cn([C@@H]2O[C@H](CO[Si](C)(C)C(C)(C)C)[C@@]3(OS(=O)(=O)C=C3NC(=O)N(C(=O)Nc3ccccc3)c3ccccc3)[C@H]2O[Si](C)(C)C(C)(C)C)c(=O)n(C)c1=O |  |  |  |  |  |  |  |  | > 10 | 15 | 46 | 13
5 | Nc1nc2c(ncn2COC(CO)CO)c(=O)[nH]1 [GANCICLOVIR] | 7.6 (≈ 29.8 µM) | 4.9 (≈ 19.2 µM) | 9.1 (≈ 35.7 µM) | 1.5 (≈ 5.88 µM) | 0.54 (≈ 2.12 µM) | 9.4 (≈ 36.8 µM) | 6 (≈ 23.5 µM) | 6.2 (≈ 24.3 µM) |  |  |  | 
6 | CC(C)(C)[Si](C)(C)OCCC1(CO[Si](C)(C)C(C)(C)C)OS(=O)(=O)C=C1NC(=O)NC(=O)c1ccccc1 (stereo not given) |  |  |  |  |  |  |  |  | > 100 | > 100 | > 100 | > 100
7 | CCOC(=O)NC(=O)NC1=CS(=O)(=O)O[C@@]12[C@@H](CO[Si](C)(C)C(C)(C)C)O[C@@H](n1cc(C)c(=O)n(C)c1=O)[C@@H]2O[Si](C)(C)C(C)(C)C |  |  |  |  |  |  |  |  | 2.8 | 2.3 | 10 | 14
8 | Nc1nc(N)c2ncn(CCOCP(=O)(O)O)c2n1 [PMEDAP] | 1.6 (≈ 5.55 µM) | 5.2 (≈ 18 µM) | 2.8 (≈ 9.72 µM) | 44 (≈ 153 µM) | 38 (≈ 132 µM) | 26 (≈ 90.2 µM) | 6.7 (≈ 23.2 µM) | 12 (≈ 41.6 µM) |  |  |  | 
9 | Cc1cn([C@@H]2O[C@H](COC(=O)c3ccccc3)[C@@]3(OS(=O)(=O)C=C3NC(=O)NC(=O)c3ccccc3)[C@H]2O[Si](C)(C)C(C)(C)C)c(=O)n(C)c1=O |  |  |  |  |  |  |  |  | 2.2 | 2.2 | ≥ 5 | 100
10 | Cc1cn([C@@H]2O[C@H](CO[Si](C(C)C)(C(C)C)C(C)C)[C@@]3(OS(=O)(=O)C=C3NC(=O)NC(=O)c3ccccc3)[C@H]2O[Si](C)(C)C(C)(C)C)c(=O)n(C)c1=O |  |  |  |  |  |  |  |  | 4.2 | 6.3 | ≥ 100 | > 100
11 | Cc1cn([C@@H]2O[C@H](CO)[C@@]3(OS(=O)(=O)C=C3NC(=O)NC(=O)c3ccccc3)[C@H]2O)c(=O)n(C)c1=O |  |  |  |  |  |  |  |  | > 100 | > 100 | 100 | > 50
12 | Nc1ncnc2c1ncn2C[C@@H](CO)OCP(=O)(O)O | 2 (≈ 6.6 µM) | 3.3 (≈ 10.9 µM) | 6.2 (≈ 20.4 µM) | 0.11 (≈ 0.363 µM) | 0.081 (≈ 0.267 µM) | 0.91 (≈ 3 µM) | 2.3 (≈ 7.59 µM) | 1.2 (≈ 3.96 µM) |  |  |  | 
13 | Cc1cn([C@@H]2O[C@H](CO[Si](C)(C)C(C)(C)C)[C@@]3(OS(=O)(=O)C=C3NC(=O)NC(=O)c3ccccc3)[C@H]2O)c(=O)n(C)c1=O |  |  |  |  |  |  |  |  | > 100 | > 100 | > 100 | 22
14 | Cc1cn([C@@H]2O[C@H](COCc3ccccc3)[C@@]3(OS(=O)(=O)C=C3NC(=O)NC(=O)c3ccccc3)[C@H]2O[Si](C)(C)C(C)(C)C)c(=O)n(C)c1=O |  |  |  |  |  |  |  |  | > 50 | > 50 | > 50 | > 50
15 | CCNC(=O)NC1=CS(=O)(=O)O[C@@]12[C@@H](CO[Si](C)(C)C(C)(C)C)O[C@@H](n1cc(C)c(=O)n(C)c1=O)[C@@H]2O[Si](C)(C)C(C)(C)C |  |  |  |  |  |  |  |  | 2 | 1.8 | ≥ 3.2 | 10
16 | Cc1cn([C@@H]2O[C@H](CO[Si](C)(C)C(C)(C)C)[C@@]3(OS(=O)(=O)C=C3NC(N)=O)[C@H]2O[Si](C)(C)C(C)(C)C)c(=O)n(C)c1=O |  |  |  |  |  |  |  |  | 2 | > 3.2 | 16 | 11
17 | CCOC(=O)CNC(=O)NC1=CS(=O)(=O)O[C@@]12[C@@H](CO[Si](C)(C)C(C)(C)C)O[C@@H](n1cc(C)c(=O)n(C)c1=O)[C@@H]2O[Si](C)(C)C(C)(C)C |  |  |  |  |  |  |  |  | > 3.2 | > 3.2 | 16 | 13
18 | Cc1cn([C@@H]2O[C@H](CO[Si](C)(C)C(C)(C)C)[C@@]3(OS(=O)(=O)C=C3NC(=O)Nc3ccccc3)[C@H]2O[Si](C)(C)C(C)(C)C)c(=O)n(C)c1=O |  |  |  |  |  |  |  |  | 0.38 | ≥ 0.14 | 1.4 | 1.3
19 | CC(=O)N[C@@H]1O[C@H](CO[Si](C)(C)C(C)(C)C)[C@@]2(OS(=O)(=O)C=C2NC(=O)NC(=O)c2ccccc2)[C@H]1O[Si](C)(C)C(C)(C)C |  |  |  |  |  |  |  |  | > 20 | > 20 | 100 | > 100
20 | CC(=O)O[C@H]1[C@H](n2cc(C)c(=O)n(C)c2=O)O[C@H](COC(=O)c2ccccc2)[C@@]12OS(=O)(=O)C=C2NC(=O)NC(=O)c1ccccc1 |  |  |  |  |  |  |  |  | > 100 | > 100 | > 100 | > 100
21 | Cc1cn([C@@H]2O[C@H](CO[Si](C)(C)C(C)(C)C)[C@@]3(OS(=O)(=O)C=C3NC(=O)NC(=O)c3ccccc3)[C@H]2O[Si](C)(C)C(C)(C)C(C)C)c(=O)n(C)c1=O |  |  |  |  |  |  |  |  | 3.9 | 12.1 | ≥ 100 | ≥ 100
22 | Nc1ccn(C[C@@H](CO)OCP(=O)(O)O)c(=O)n1.O.O [CIDOFOVIR] | 0.59 | 2.2 | 3.1 | 0.1 | 0.069 | 0.49 | 0.79 | 0.62 |  |  |  | 
23 | Cc1cn([C@@H]2O[C@H](COC(=O)c3ccccc3)[C@@]3(OS(=O)(=O)C=C3NC(=O)NC(=O)c3ccccc3)[C@H]2O)c(=O)n(C)c1=O |  |  |  |  |  |  |  |  | > 100 | > 100 | > 100 | > 100
24 | Cc1cn([C@@H]2O[C@H](CO[Si](C)(C)C(C)(C)C)[C@@]3(OS(=O)(=O)C=C3NC(=O)NCc3ccccc3)[C@H]2O[Si](C)(C)C(C)(C)C)c(=O)n(C)c1=O |  |  |  |  |  |  |  |  | 1.1 | 1.3 | 4 | 4.1
